Read-outs that look alike come from different tables or passages of the source. Where no end group is shown, it is not given here.
What was measured:
[1] = system: PC3 human prostate cancer xenografts; assay: Contrast-enhanced MRI of PC3 prostate tumor xenografts in rats; assay type: in vivo, rat; details: PC3 tumors in rats, 0.1 mmol/kg IV, 3 T, n = 6
Procedure, shortened: (§1)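 Male rats carried subcutaneous flank xenografts of 4 × 10⁶ PC3 or 8 × 10⁶ LNCaP cells in Matrigel-PBS (1:1) and were imaged once tumours exceeded 100 mm³. Scans used 1 mm slices, 2 averages and a 128 × 128 matrix. The same tumour-bearing rats were reused across agents and doses, with a clinical Gd agent at 0.1 mmol Gd/kg as comparator.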

[2] = system: LNCaP human prostate tumors; assay: Contrast-enhanced MRI of LNCaP prostate tumor xenografts in rats; assay type: in vivo, rat; details: 0.1 mmol/kg IV, 3 T, n = 3
Procedure, shortened: as §1

[3] = cited from earlier work
CYP2C9 = CYP2C9 (Homo sapiens, UniProt P11712); assay: CYP2C9 inhibition in human liver microsomes; details: CYP2C9, positive control selective inhibitor, human liver microsomes
CYP2C9, sequence (P11712 whole entry): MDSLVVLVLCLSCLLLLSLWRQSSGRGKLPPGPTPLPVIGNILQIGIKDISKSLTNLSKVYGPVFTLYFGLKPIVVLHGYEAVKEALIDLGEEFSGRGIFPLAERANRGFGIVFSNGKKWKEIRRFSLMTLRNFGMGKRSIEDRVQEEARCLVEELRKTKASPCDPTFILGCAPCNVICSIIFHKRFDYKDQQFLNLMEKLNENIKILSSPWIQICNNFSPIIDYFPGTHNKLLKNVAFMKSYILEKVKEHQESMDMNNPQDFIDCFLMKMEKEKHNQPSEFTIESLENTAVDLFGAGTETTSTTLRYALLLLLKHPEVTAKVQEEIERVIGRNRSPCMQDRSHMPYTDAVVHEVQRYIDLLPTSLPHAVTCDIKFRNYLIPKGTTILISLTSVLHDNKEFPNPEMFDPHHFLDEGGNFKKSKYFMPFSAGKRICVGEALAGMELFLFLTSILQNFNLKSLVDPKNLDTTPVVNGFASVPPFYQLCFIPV

CYP1A2 = details: positive control 50 μM, CYP1A2, human primary hepatocytes
CYP2D6 = CYP2D6 (Homo sapiens, UniProt P10635); assay: CYP2D6 inhibition in human liver microsomes; assay type: in vitro ADME; details: CYP2D6, positive control selective inhibitor, human liver microsomes
CYP2D6, sequence (P10635 whole entry): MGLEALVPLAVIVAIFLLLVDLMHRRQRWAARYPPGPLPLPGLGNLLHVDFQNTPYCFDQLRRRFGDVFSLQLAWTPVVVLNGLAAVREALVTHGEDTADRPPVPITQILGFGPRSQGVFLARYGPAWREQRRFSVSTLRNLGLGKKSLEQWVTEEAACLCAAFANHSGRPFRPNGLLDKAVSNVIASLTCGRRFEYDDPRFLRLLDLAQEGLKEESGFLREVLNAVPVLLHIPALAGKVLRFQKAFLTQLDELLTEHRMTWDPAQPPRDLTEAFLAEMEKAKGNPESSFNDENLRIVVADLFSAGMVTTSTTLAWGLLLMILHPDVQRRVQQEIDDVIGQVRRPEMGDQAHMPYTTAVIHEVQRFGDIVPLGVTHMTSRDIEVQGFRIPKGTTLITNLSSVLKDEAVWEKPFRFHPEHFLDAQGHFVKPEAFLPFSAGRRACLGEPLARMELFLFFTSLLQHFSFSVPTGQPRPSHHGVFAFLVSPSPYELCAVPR

CYP2B6 [4] = details: positive control 1000 μM, CYP2B6, human primary hepatocytes
EDB protein fragment = EDB protein fragment (Homo sapiens, UniProt P02751); details: cited from earlier work
EDB protein fragment, sequence (P02751 1271-1359 limits assumed): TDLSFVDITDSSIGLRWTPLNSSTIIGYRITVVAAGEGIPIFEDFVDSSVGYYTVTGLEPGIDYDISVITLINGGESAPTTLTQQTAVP

CYP2C8 = CYP2C8 (Homo sapiens, UniProt P10632); assay: CYP2C8 inhibition in human liver microsomes; assay type: in vitro ADME; details: CYP2C8, positive control selective inhibitor
CYP2C8, sequence (P10632 whole entry): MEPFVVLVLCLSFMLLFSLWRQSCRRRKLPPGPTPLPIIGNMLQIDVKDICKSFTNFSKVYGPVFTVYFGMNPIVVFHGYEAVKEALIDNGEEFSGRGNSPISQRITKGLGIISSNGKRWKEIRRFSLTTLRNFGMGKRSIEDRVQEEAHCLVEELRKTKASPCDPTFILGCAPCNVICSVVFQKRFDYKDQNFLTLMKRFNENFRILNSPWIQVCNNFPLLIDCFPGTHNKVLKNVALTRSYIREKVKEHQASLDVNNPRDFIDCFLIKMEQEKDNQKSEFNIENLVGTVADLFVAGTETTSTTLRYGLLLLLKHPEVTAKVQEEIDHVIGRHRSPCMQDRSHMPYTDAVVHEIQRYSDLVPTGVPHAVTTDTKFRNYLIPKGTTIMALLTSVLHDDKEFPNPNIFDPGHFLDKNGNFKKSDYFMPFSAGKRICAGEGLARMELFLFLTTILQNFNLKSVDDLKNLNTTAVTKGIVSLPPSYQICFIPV

[5] = Hepatocyte metabolic stability, negative and positive controls; assay type: in vitro ADME; details: hepatocyte incubation
[6] = Metabolic pathway study in human liver microsomes; assay type: in vitro ADME; details: 120 minutes
CYP2B6 [7] = target: CYP2B6 (Homo sapiens, UniProt P20813); details: CYP2B6, positive control selective inhibitor, human liver microsomes
CYP2B6 (Homo sapiens, UniProt P20813), sequence (P20813 whole entry): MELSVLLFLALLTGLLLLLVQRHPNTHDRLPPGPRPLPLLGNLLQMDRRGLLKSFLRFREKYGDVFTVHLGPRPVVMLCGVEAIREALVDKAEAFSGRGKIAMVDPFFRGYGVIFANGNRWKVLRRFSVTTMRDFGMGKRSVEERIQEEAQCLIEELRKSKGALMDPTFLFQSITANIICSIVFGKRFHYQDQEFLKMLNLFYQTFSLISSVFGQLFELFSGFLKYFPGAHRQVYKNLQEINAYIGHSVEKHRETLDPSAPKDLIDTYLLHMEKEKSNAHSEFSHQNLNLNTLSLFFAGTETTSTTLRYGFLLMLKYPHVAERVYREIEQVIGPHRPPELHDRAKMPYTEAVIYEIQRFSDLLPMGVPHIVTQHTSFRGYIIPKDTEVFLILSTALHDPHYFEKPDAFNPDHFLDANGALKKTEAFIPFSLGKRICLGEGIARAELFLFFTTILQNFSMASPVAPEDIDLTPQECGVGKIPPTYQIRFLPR

CC(O)CN1CCN(CC(=O)[O-])CCN(CC(=O)[O-])CCN(CC(=O)[O-])CC1.[Gd+3] (centres unmarked) [Gadoteridol, gadoteridol]
CNR ([1]; 10 minutes postinjection): 1.32 ± 0.58 | CNR ([1]; 30 minutes postinjection): 1.714 ± 0.69 | CNR [2]: 1.79 ± 0.74 | r1 Relaxivity ([3]; 1.4 T, H2O): 3.2 (H2O) mM^−1 s^−1 | r1 Relaxivity ([3]; 1.5 T, H2O): 2.9 (H2O) mM^−1 s^−1 | r1 Relaxivity ([3]; 1.5 T, plasma): 4.1 mM⁻¹ s⁻¹ | r1 Relaxivity ([3]; 3.0 T, H2O): 2.8 (H2O) mM^−1 s^−1 | r1 Relaxivity ([3]; 3.0 T, plasma): 3.7 mM⁻¹ s⁻¹

Nc1ccc(S(=O)(=O)Nc2ccnn2-c2ccccc2)cc1 [sulfaphenazole, reference compound]
enzyme activity decreased by (CYP2C9): 87.4%

COc1ccc2[nH]c([S+]([O-])Cc3ncc(C)c(OC)c3C)nc2c1 (centres unmarked) [omeprazole, reference compound]
increase of enzyme activity vs vehicle control (CYP1A2): about 40 fold | increase of mRNA expression vs vehicle control (CYP1A2): about 62 fold

C=C[C@H]1C[N@@]2CC[C@H]1C[C@@H]2[C@@H](O)c1ccnc2ccc(OC)cc12 [quinidine, reference compound]
enzyme activity decreased by (CYP2D6): 91.2%

CCC1(c2ccccc2)C(=O)NC(=O)NC1=O [phenobarbital, reference compound]
increase of enzyme activity vs vehicle control (CYP2B6 [4]): ~12 fold | increase of mRNA expression vs vehicle control (CYP2B6 [4]): ~14 fold

TVRTSAD [ZD2]
binding affinity to the EDB fragment (EDB protein fragment): moderate binding affinity

CC(C)(O)c1ccccc1CC[C@@H](SCC1(CC(=O)O)CC1)c1cccc(/C=C/c2ccc3ccc(Cl)cc3n2)c1 [montelukast, reference compound]
enzyme activity decreased by (CYP2C8): 80.0%

C[C@]12CC[C@H]3[C@@H](CCC4=CC(=O)CC[C@@]43C)[C@@H]1CC[C@@H]2O [testosterone, reference compound]
remaining substrate in the positive control [5]: 9.29% | remaining testosterone (systematic control) [6]: 11.4%

O=c1ccc2ccc(O)cc2o1 [7-hydroxycoumarin]
remaining substrate in the positive control [5]: 18.8%

S=P(N1CC1)(N1CC1)N1CC1 [thiotepa, reference compound]
enzyme activity decreased by (CYP2B6 [7]): 89.2%

From paper PMC9444296 (Investigative Radiology, 2022)
